Measured values from article PMC11923060 (Scientific Reports, 2025).

Legend:
testes [1] = assay: Immunofluorescence of tight junction proteins in testicular tissue; format: in vivo, Kunming mice; conditions: Days 20 and 40, + LPS, compared to the LPS group, n = 10 mice/group
testes [2] = assay: Western blot of junction proteins in testicular tissue; format: in vivo, Kunming mice; conditions: Days 20 and 40, + LPS, vs LPS group, n = 10 mice/group
Summary of the method: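 Male Kunming mice (8–10 wk), n = 10/group, gavaged with test peptide 0.5 mg/kg or antibiotic control 25 mg/kg in 200 µL saline for 20 d (10 doses) or 40 d (20 doses), then one i.p. LPS 5 mg/kg; killed 24 h later. ~100 mg testis homogenized in RIPA/protease inhibitors; PVDF blocked in skim milk 2 h, primary antibody overnight 4 °C, secondary 2 h, ECL.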

## polymyxin B
Testes [1]
  expression of Claudin-1 (immunofluorescence): significant increases
  expression of N-cadherin (immunofluorescence): significant increases
Testes [2]
  protein expression of TWIST1 (Western blot): significantly inhibited
